GSTO1 inh – blocks human GSTO1 in RBBP9 counter-screen; recombinant GSTO1, activity-based probe fluorescence polarization; inhibition, % at 5.96 µM; AID 1974; 300,000 tested, 1.1% active; P78417;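 active = inhibition above the campaign mean inhibition plus 3 SD, cut at about 35% in these data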
Target sequence (P78417 whole entry, looked up): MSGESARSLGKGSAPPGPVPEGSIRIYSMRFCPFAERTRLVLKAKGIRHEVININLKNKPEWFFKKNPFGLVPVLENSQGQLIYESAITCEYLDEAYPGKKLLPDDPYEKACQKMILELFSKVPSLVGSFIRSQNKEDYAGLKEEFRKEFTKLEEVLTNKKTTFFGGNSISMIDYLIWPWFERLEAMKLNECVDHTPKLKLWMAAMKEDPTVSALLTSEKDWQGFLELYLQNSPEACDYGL
Apaf-1 inh – human Apaf-1 inhibition; reconstituted apoptosome caspase-3 activity, DEVD-Rh110 fluorescence; inhibition, % at 20 µM; 330,000 tested, 0.71% active; active = inhibition of at least 40% at 20 µM
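Medium: Hepes buffer, pH 7.5 / System: biochemical Apaf-1 apoptosome reconstitution / Measured by: Rh110 fluorescence, excitation 480 nm, emission 540 nm / Times: compound with Apaf-1, dATP, procaspase-3 30 min, then 50 min reaction, room temperature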
PRMT1 inh – blocks human protein arginine methyltransferase 1 | Q99873 | recombinant PRMT1, activity-based probe fluorescence polarization | inhibition, % at 2.79 µM | 370,000 tested, 1.3% active | AID 652257;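 active = inhibition above about 21% made by adding two undisclosed values, limit read from the data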
PAD4 inh – inhibitors of human PAD4; Q9UM07; recombinant PAD4, RCA probe fluorescence polarization; inhibition, % at 6.36 µM; 330,000 tested, 0.41% active;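 active = percent inhibition above a cutoff equal to the mean of all tested compounds plus 3 SD, cut at about 15% in these data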
TDP2 absorb – TDP2 (human) inhibition, absorbance primary screen. recombinant TDP2, T5PNP hydrolysis, p-nitrophenol absorbance 415 nm. inhibition, % at 12.8 µM. 370,000 tested, 0.34% active. AID 720702;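 active = inhibition above the mean of all tested compounds plus 3 SD, set per campaign, cut at about 25% in these data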
Target sequence (O95551 whole entry, looked up): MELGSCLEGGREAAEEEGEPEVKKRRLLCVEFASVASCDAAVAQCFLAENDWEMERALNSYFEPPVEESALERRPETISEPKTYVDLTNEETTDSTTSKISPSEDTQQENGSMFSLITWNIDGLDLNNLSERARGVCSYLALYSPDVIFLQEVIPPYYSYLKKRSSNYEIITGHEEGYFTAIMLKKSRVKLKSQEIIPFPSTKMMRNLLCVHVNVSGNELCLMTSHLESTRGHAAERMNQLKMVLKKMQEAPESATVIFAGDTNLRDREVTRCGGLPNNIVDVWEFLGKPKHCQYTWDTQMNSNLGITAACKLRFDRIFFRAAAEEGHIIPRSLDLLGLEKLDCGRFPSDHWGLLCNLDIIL
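System – recombinant human TDP2 · Amount – 120 nM TDP2 per well · Buffer or medium – Mg2+-containing Tris-HCl buffer, pH 7.5 · Reagent – T5PNP substrate, 5 mM · Dosing – 12.8 µM single point, 1% DMSO · Incubation – 2 h at 37 °C · Measured by – epi absorbance · Read-out basis – percent inhibition · Benchmarks – high control without enzyme, low control DMSO plus TDP2 · Repeats – singlicate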
PAD4 FP conf – PAD4 (human) inhibition, confirmed | shares compounds with PAD4 inh | recombinant PAD4, RCA probe fluorescence polarization | inhibition, % at 6.36 µM | 1,200 tested, 28% active | AID 488796;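 active = mean inhibition across replicates above the hit cutoff set by the earlier primary screen, cut at about 15% in these data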;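 also: inhibitors block active-site labeling by the probe so polarization falls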
Each line names hits and unclear results; the compound was inactive in the other large screens (follow-up assays come after a bar, where shown). This is a sample that favours compounds with a hit; in the whole collection about 2.6% have one here.

O=C(O)CSc1nnc(-c2ccccc2)c(-c2ccccc2)n1	none
CCOC(=O)C1=C(C)N=c2s/c(=C\c3ccc(OCC(=O)O)cc3)c(=O)n2C1c1ccc(OC(C)C)cc1 (stereo unspecified)	PRMT1 inh 30, PAD4 inh 18 | PAD4 FP conf inactive
Cc1cc2oc(=O)sc2cc1NS(=O)(=O)c1ccccc1	PRMT1 inh 92, PAD4 inh 20 | PAD4 FP conf inactive
CCOc1ccc(-n2c(SCC(=O)Nc3ccc4c(c3)c3ccccc3n4CC)nnc2-c2cccnc2)cc1	none (no result: GSTO1 inh, Apaf-1 inh, PAD4 inh)
O=C1c2ccc(-c3ccc(F)cc3OCc3ccccc3)cc2S(=O)(=O)c2cccc(C(=O)N3CCCC3)c21	PAD4 inh 17 (no result: GSTO1 inh, PRMT1 inh, TDP2 absorb) | PAD4 FP conf 15
O=c1c2[nH]c3ccc(F)cc3c2nc2n1CCCS2	none
NC(=O)c1ccc(-n2nnnc2SCC(=O)Nc2ccccc2-c2ccccc2)cc1	PAD4 inh 16 | PAD4 FP conf inactive
c1cc(CNc2ccc(N3CCOCC3)cc2)ccn1	PAD4 inh 25 | PAD4 FP conf inactive
CC(CCN1CCC(C(O)(c2ccccc2)c2ccccc2)CC1)Oc1cccc(F)c1 (stereo unspecified)	none (no result: GSTO1 inh, Apaf-1 inh, PAD4 inh)
COC[C@@H]1CCCN1c1cccc2c1S(=O)(=O)N1CC[C@@H](C1)O2	none (no result: GSTO1 inh, Apaf-1 inh, PAD4 inh)
O=C(CC1C[C@H](C(=O)N2CCOCC2)[C@@]2(CCC3CCCC3)c3[nH]c4ccccc4c3CCN2C1=O)NCC12CC3CC(CC(C3)C1)C2 (stereo partly specified)	none (no result: GSTO1 inh)
N#CC12COC3(CCCCC3C1(C#N)C#N)OC2=N (stereo unspecified)	PRMT1 inh 35, PAD4 inh 22 | PAD4 FP conf inactive
CCN(CC)C(=O)CSc1nnc(-c2ccccc2)c(-c2ccccc2)n1	PAD4 inh 15 | PAD4 FP conf inactive
CCOC(=O)C1=C(C)N=c2sc(=Cc3cc(Cl)c(OCC(=O)O)c(Cl)c3)c(=O)n2C1c1cccc(OC)c1 (stereo unspecified)	none (no result: GSTO1 inh, Apaf-1 inh, PAD4 inh)
CCOC(=O)C1=C(CSc2nc3c(cc2C#N)CN(C)CC3)OC(N)=C(C#N)C1c1ccccc1 (stereo unspecified)	none
COC(=O)C[C@@H]1CC[C@@H]2[C@@H](COc3ccc(NC(C)=O)cc3C(=O)N2C)O1	none (no result: GSTO1 inh, Apaf-1 inh, PAD4 inh)
CCOC(=O)C1=C(C)N=c2s/c(=C/c3ccc(OCC(=O)O)cc3)c(=O)n2C1c1cc(OC)c(OC)c(OC)c1 (stereo unspecified)	PAD4 inh 25 | PAD4 FP conf inactive
CCOC(=O)N[C@H](C(=O)N1CCC[C@H]1C(=O)NCCc1ccccc1Cl)c1ccccc1	none (no result: GSTO1 inh, Apaf-1 inh, PAD4 inh)
O=C(COc1ccc(Cl)cc1)Nc1ccc(NC(=O)c2ccco2)cc1	PAD4 inh 27 | PAD4 FP conf inactive
CCCC1OC23CCCCC2C(C#N)(C(=N)O3)C1(C#N)C#N (stereo unspecified)	PAD4 inh 17 | PAD4 FP conf inactive
COc1ccc(N(C)S(=O)(=O)c2cccc(C(=O)OCC(=O)N3CC(C)CC(C)C3)c2)cc1 (stereo unspecified)	PAD4 inh 17 (no result: GSTO1 inh) | PAD4 FP conf inactive
CCOC(=O)N(C)[C@H]1C[C@H]2c3[nH]c4cccc(-c5cccc(F)c5)c4c3CCN2C(=O)[C@H]1[C@H](C)O	none (no result: GSTO1 inh, Apaf-1 inh, PAD4 inh)
O=C(Nc1cc(C(F)(F)F)cc(C(F)(F)F)c1)O[C@@H]1c2ccccc2[C@@H]2Cc3csc[n+]3[C@H]12	none (no result: GSTO1 inh, Apaf-1 inh, PAD4 inh)
COc1ccc(S(=O)(=O)Nc2ccc(O)c(Sc3ncn[nH]3)c2)cc1	none
CCn1c(CSc2nnc3ccccn23)nc2cc(C(=O)O)ccc21	PAD4 inh 47 | PAD4 FP conf 77
Cc1ccc(S(=O)(=O)Nc2ccc(N3CCCCC3)cc2)cc1	none
O=C(CSc1nnc(COc2ccccc2)n1-c1ccc(Cl)cc1)Nc1ccccc1-c1ccccc1	none (no result: GSTO1 inh, Apaf-1 inh, PAD4 inh)
CCn1c(CSc2n[nH]c(N)n2)nc2cc(C(=O)O)ccc21	PAD4 inh 51 | PAD4 FP conf 58
Cc1ccc(C(=O)N2CCN(c3ccc(NC(=O)CSc4ccc(Cl)cc4)cc3)CC2)cc1	none
CC(C)CN(C(=O)c1cccc(S(=O)(=O)N2CCN(c3ccc(F)cc3)CC2)c1)C1CCS(=O)(=O)C1 (stereo unspecified)	none
CC1CCC/C(=C\Nc2ccc(O)cc2)C1=O (stereo unspecified)	GSTO1 inh 37, PAD4 inh 28 | PAD4 FP conf inactive
CC(=O)Nc1cccc(Oc2ncnc3scc(-c4ccc(C(C)C)cc4)c23)c1	none (no result: Apaf-1 inh)
COc1ccc2c(c1)CCc1cn3nc(C)cc3nc1-2	PAD4 inh 16 | PAD4 FP conf inactive
COC(=O)/C=C1\OCc2cc(OCc3ccccc3)ccc21	none (no result: GSTO1 inh, Apaf-1 inh, PAD4 inh)
COC(=O)[C@]12C[C@H](CC(=O)NCCc3ccccc3OC)C(=O)N(Cc3ccc4c(c3)OCO4)C1=C[C@H](C(C)(C)C)O[C@@H]2C	none (no result: GSTO1 inh, Apaf-1 inh, PAD4 inh)
CC(=O)N(c1ccc2oc(=O)sc2c1)S(=O)(=O)c1cccc2cccnc12	PRMT1 inh 91, PAD4 inh 33 | PAD4 FP conf 22
CCOc1ccc(NC(=O)Nc2cccnc2)cc1	none
COC(=O)c1c(NC(=O)c2ccco2)sc(C(=O)N(C)C)c1C	PAD4 inh 19 | PAD4 FP conf 16
CC(C)c1ccc(CN2CCN(C(=O)CCl)CC2)cc1	none (no result: GSTO1 inh, Apaf-1 inh, PAD4 inh)
Cc1ccc2nc(-c3ccccc3)cn2c1	none
COc1cc(C2Nc3ccc4ncccc4c3C3=C2C(=O)CCC3)cc(OC)c1O (stereo unspecified)	none
CC1(NC(=O)Cc2csc(-c3cccc(Cl)c3)n2)CCS(=O)(=O)C1 (stereo unspecified)	PAD4 inh 21 (no result: GSTO1 inh) | PAD4 FP conf inactive
CC1(C(=O)Nc2cccc(OC(F)(F)F)c2)Cc2c(-c3cccc(C(N)=O)c3)ccnc2O1 (stereo unspecified)	none (no result: GSTO1 inh, Apaf-1 inh, PAD4 inh)
CC(OC(=O)CNC(=O)c1ccc(Cl)cc1)C(=O)NC1CCCCC1C (stereo unspecified)	none
CC(NC(=O)COC(=O)CNC(=O)C1CCCCC1)c1ccccc1 (stereo unspecified)	none (no result: GSTO1 inh)
CCN(CC)c1ccc(C(=O)c2ccccc2C(=O)O)c(O)c1	PAD4 inh 21 | PAD4 FP conf 26
CC(C)c1ccc(OCc2nc(-c3ccccn3)no2)c(Br)c1	PAD4 inh 20 | PAD4 FP conf inactive
O=C(N/C(=C/C=C/c1ccccc1)C(=O)N1CCOCC1)c1ccccc1Br	none
Cc1cc(Cl)ccc1-c1cc2nc(NCCCN(C)C)n(C)c(=O)c2s1	none (no result: GSTO1 inh, Apaf-1 inh, PAD4 inh)
CN1c2ccccc2C(C)(C)[C@]12C=Cc1cc(O)ccc1O2	none
Cc1cc2oc(=O)sc2cc1NS(=O)(=O)c1cccc2cccnc12	PRMT1 inh 54, PAD4 inh 34 | PAD4 FP conf 19
COc1ccc(S(=O)(=O)Nc2ccccc2C)cc1	PAD4 inh 75 | PAD4 FP conf inactive
